CHOP inh = CHOP inhibition in unfolded protein response. inhibition, % at 10 µM. actives 3.8% (n = 220,000). CHO-K1 CHOP-promoter luciferase, tunicamycin-induced, 15-18 h. AID 2732;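 active = compounds that reduced the stress-induced luciferase reporter signal by more than about 70% of percent inhibition, limit read from the data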
Cardio protect = myocardial damage modulation in H9c2 cells; AID 588492; H9c2 cardiomyocytes, H2O2 injury protection, ATPLite, 2 h; actives 0.63% (n = 360,000); protection from H2O2 cell death, % at 20 µM;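 active = compounds giving at least 50% protection of heart cells from peroxide-induced death in the single-dose screen, raw or plate-pattern-corrected value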
CHOP UPR activ = activators of apoptotic arm of unfolded protein response (CHOP); CHO-CHOP luciferase reporter, UPR activation, luminescence; percent of tunicamycin response over DMSO baseline; activation, % at 10 µM; actives 0.34% (n = 330,000); AID 449763;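 active = at 10 µM dose, activation of 40% or more, normalized to positive control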
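Test system: CHO-CHOP cells, stable luciferase reporter of PERK-eIF2a-CHOP signalling | Quantity: 500 CHO-CHOP cells per well | Buffer or medium: F12 plus 10% serum | Compound dosing: 10 µM single point, 0.5% DMSO | Schedule: 6 h compound treatment, 37 °C | Signal: Luciferase luminescence | Control set: Tunicamycin high control, DMSO low control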
XBP1 UPR activ = activators of adaptive arm of unfolded protein response (XBP1); actives 0.33% (n = 330,000); CHO-XBP1 luciferase reporter, IRE1-XBP1 UPR activation, luminescence; percent of tunicamycin response, DMSO as zero; activation, % at 20 µM;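 active = versus positive control, 20 µM dose yields 30% or more activation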
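Material: CHO-XBP1 cells stably carrying IRE1-XBP1-driven luciferase reporter / Amount: 1000 cells per well / Compound: 20 µM, 1% DMSO / Times: 6 h treatment, 37 °C / Detection: luciferase luminescence / Measure: % activation of reporter signal versus tunicamycin and DMSO controls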
hiPSC survival = hiPSC single-cell survival enhancement; ATPlite luminescence; 100% = ROCK inhibitor wells, 0% = DMSO; survival enhancement, % at 20 µM; actives 0.044% (n = 360,000); in the data active = survival enhancement above about 18%;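 also: cells exposed to compounds for 16 hours before the ATP read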
CHOP confirm = confirmation of CHOP induction inhibitors | shares compounds with CHOP inh | inhibition, % at 10 µM | actives 45% (n = 2,100) | AID 504437 | CHO-CHOP promoter luciferase reporter, tunicamycin-induced, luminescence;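 active = mean of three repeat readings of reporter signal inhibition above a set limit, cut at about 70% in these data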
Numbers stand for hits; . = inactive; / = no result shown. The full list was thinned out, with hits kept by preference.

SMILES	CHOP inh	Cardio protect	CHOP UPR activ	XBP1 UPR activ	hiPSC survival	others
CCCc1ccc(Oc2cn[nH]c2-c2ccc(O)c(C)c2O)cc1	105	.	.	.	.	CHOP confirm=.
CC(C)CC(=O)Nc1ccc(F)c(Cl)c1	89.5	.	.	.	.
O=c1ccsc2ccccc12	/	.	/	/	.
CC(=O)Nc1ccc(NC2=Nc3ccccc3N3C2=Nc2c(c(C)nn2-c2ccccc2)C3c2ccccc2)cc1 (stereo not given)	106	.	.	.	.	CHOP confirm=119
CCC(Sc1nc2cc(OC)c(OC)cc2c(=O)n1Cc1ccco1)C(=O)NCCOC (stereo not given)	.	.	.	.	.
CCN(c1ccccc1)S(=O)(=O)c1ccc(C(=O)N2CCN(c3ccccc3F)CC2)cc1	/	.	/	/	.
COc1cc(OC)c(N(C)S(=O)(=O)c2cccc(C(=O)OCC(=O)c3c[nH]c4ccccc34)c2)cc1Cl	.	.	.	.	.
COc1cccc(N2CCN(C(=O)CN(c3cc(C)cc(C)c3)S(=O)(=O)c3c(C)noc3C)CC2)c1	/	.	.	.	.
COc1ccc(N2C(=O)CC(Sc3nnnn3-c3ccc(F)cc3)C2=O)cc1 (stereo not given)	107	.	.	.	.	CHOP confirm=134
Cc1ccc(N=C2SC(C(=O)Nc3ccc(OC(F)(F)F)cc3)C(N)=C2C(=O)Nc2c(C)cc(C)cc2C)cc1 (stereo not given)	105	.	/	/	.	CHOP confirm=84
COc1ccc(C2=C/C(=C/c3cccnc3)C(=O)O2)cc1OC	105	.	.	.	.	CHOP confirm=.
Cc1cc(C(=O)N/N=C/c2cc(Br)ccc2OC(=O)c2ccc(Br)cc2)n[nH]1	.	/	.	.	/
Cn1cc(CNC(=O)c2cc(-c3ccccc3)nc3ccc(Br)cc23)cn1	.	.	.	.	.
COc1ccc(OCc2cccc(C(=O)Nn3cc([N+](=O)[O-])cn3)c2)cc1	98	.	.	.	.	CHOP confirm=123
CCCCOC(=O)c1ccc(O)cc1	.	.	.	.	.
O=S(=O)(NCCSc1ccc(Cl)cc1)c1ccc(F)cc1	70.7	.	.	.	.
COc1ccc([C@H]2CN(CCc3ccccc3)C(=O)[C@@H]2CC(=O)Nc2ccccc2)cc1	/	.	/	/	.
COc1ccc(Br)cc1/C=N/NC(=O)c1ccc(COc2ccc3c(c2)CCC3)o1	.	.	.	.	.
Cc1oc2c(c1C(=O)NCc1cccnc1)C(=O)c1ccccc1C2=O	103.5	/	.	.	/
OC(c1ccc(OCc2ccccc2)cc1)c1nnc(-c2ccccc2)o1 (stereo not given)	97	.	.	.	.	CHOP confirm=.
CC(=O)N1CCOc2ccc(S(=O)(=O)NCCc3cccc(C)c3)cc21	/	.	.	.	.
CCC1C/C(=C\c2cccnc2)C(=O)/C(=C/c2cccnc2)C1 (stereo not given)	106	.	/	/	.
O=c1c2ccccc2sn1-c1ccccc1	108	.	.	.	.	CHOP confirm=.
CC(C)C(OC(=O)c1nsc(Cl)c1Cl)C(=O)NC1CCCCC1 (stereo not given)	/	.	.	.	.
Cc1cccc(N=Cc2ccccc2O)c1C	/	.	/	/	.
SMILES	CHOP inh	Cardio protect	CHOP UPR activ	XBP1 UPR activ	hiPSC survival	others
O=C(N/N=C/c1ccccc1Br)c1cccc(S(=O)(=O)N2CCOCC2)c1	/	.	.	.	.
CC(C)(C)C1(O)CC(C(F)(F)F)=NN1C(=O)CCCc1ccccc1 (stereo not given)	88.3	.	.	.	.
Nc1ccn([C@@H]2O[C@H](C(=O)N[C@H](CO)c3ccccc3)[C@@H](O)[C@H]2O)c(=O)n1	/	.	/	/	.
CCOC(=O)c1oc2ccc(/C=N/O)c(Cl)c2c1C	104	.	.	.	.	CHOP confirm=.
CC(=O)Nc1ccc(C(=O)OCc2ccc(Cl)c(Cl)c2)cc1	.	.	.	.	.
O=S(=O)(NCC(Nc1ccc(Cl)cc1)c1ccccc1)c1ccc(Cl)cc1 (stereo not given)	108	.	.	.	.	CHOP confirm=112
O=C(CCN1C(=O)/C(=C\c2cccs2)SC1=S)NC1=NCCS1	.	.	.	.	.
Cn1ccnc1C(O)c1cccc(OCc2ccccc2)c1 (stereo not given)	/	.	.	.	.
Cc1ccc(-c2cc(C(=O)NCc3cnn(C)c3)c3cc(Br)ccc3n2)cc1	101	.	.	.	.	CHOP confirm=.
O=S(=O)(Nc1ccc(F)cc1)N1CCOCC1	/	.	.	.	.
Cc1ccc(S(=O)(=O)CC#CCOC(=O)c2ccc([N+](=O)[O-])cc2)cc1	107	/	.	.	/	CHOP confirm=108
N#C/C(=C/c1ccc(N2CCCCC2)o1)c1cccc(F)c1	103	.	.	.	.	CHOP confirm=.
O=C1Nc2ccccc2C1=Nc1ccc2[nH]c3ccccc3c2c1	/	.	/	/	.
O=C(NCCc1ccc(Cl)cc1)C(=O)Nc1cc2c3c(c1)CC(=O)N3CCC2	/	.	.	.	.
O=C(c1cnn(-c2cccc(F)c2)c1)c1ccccc1O	/	.	.	.	.
Cc1sc2ncnc(N(C)Cc3ccco3)c2c1C	.	.	.	.	.
CCn1c(C)cs/c1=N\S(=O)(=O)c1ccccc1	/	.	.	.	.
CC(C)N1CCOC1c1ccccc1 (stereo not given)	/	.	/	/	.
CC(N)C1CCC(C(=O)Nc2ccncc2)CC1 (stereo not given)	.	/	/	/	/
CN(c1ccc(F)cc1)S(=O)(=O)c1ccc(Cl)c(C(=O)NCC2(N3CCOCC3)CCCCC2)c1	/	.	/	/	.
COc1ccccc1CCNC(=O)c1cc(-c2ccncc2)nc2ccc(Br)cc12	104	.	/	/	.	CHOP confirm=.
CNC(=O)C[C@@H]1C(=O)N(CCc2ccccc2)CC1(C)C	/	.	/	/	.
Cc1ccccc1-c1cnc(C(O)c2ccc(F)cc2C)[nH]1 (stereo not given)	/	.	/	/	.
CC1(Oc2ccc(Cl)cc2)CCN(Cc2ccc(-c3ccccn3)cc2)C1 (stereo not given)	/	.	/	/	.
COC(=O)c1cc2cc(NS(=O)(=O)c3ccc(C)cc3)ccc2s1	103	.	.	.	.	CHOP confirm=.
SMILES	CHOP inh	Cardio protect	CHOP UPR activ	XBP1 UPR activ	hiPSC survival	others
O=C(Nc1cc(F)cc(F)c1)c1sc(Cl)nc1-c1ccccc1	75	.	.	.	.
Fc1ccc(N/N=C/C=C/c2ccccc2)c(F)c1	77.0	.	.	.	.
CS/C(=N\S(=O)(=O)c1ccc(Cl)cc1)c1ccccc1	77	.	.	.	.
CCc1nnc(NC(=O)Cn2nc(-c3ccccc3OC)ccc2=O)s1	70	.	.	.	.
O=C(NCCc1ccc(F)cc1)C(=O)Nc1cc2c3c(c1)CC(=O)N3CCC2	/	53	.	.	.
CCCn1c(SCC(=O)c2ccc3c(c2)NC(=O)CO3)nc2ccccc21	103	.	.	.	.	CHOP confirm=.
CC(C)c1nnc(N2C(=O)c3oc4ccccc4c(=O)c3C2c2ccco2)s1 (stereo not given)	112	.	.	.	.	CHOP confirm=110
COc1ccc(C(=O)NC(=S)NC(C)(C)C)cc1Br	106	.	.	.	.	CHOP confirm=.
Cc1ccc(C)c(NC(=O)C2CC3c4ccccc4C2c2ccccc23)c1 (stereo not given)	99	.	.	.	.	CHOP confirm=.
CCCc1ccc(Oc2c(-c3ccc(O)c(C)c3O)n[nH]c2C)cc1	106	.	.	.	.	CHOP confirm=.

Assay outcomes: PubChem, several laboratories
